Source: article PMC11840607 (ACS Omega, 2025)

Key:
H1975 cells = test: MTT antiproliferative assay, H1975; type: cell-based, human; conditions: ratio of IC50 BEAS-2B to H1975
Summary of the method: (§1)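 Cell culture: A549, PC9 and normal lung epithelial BEAS-2B in DMEM with 10% FBS and penicillin/streptomycin/amphotericin B; H1975 in RPMI-1640 with 10% FBS; all at 37 °C, 5% CO2. Log-phase cells seeded at 3 × 10^3/well overnight, then exposed to graded compound concentrations or DMSO for 72 h. MTT added for 4 h in the dark, crystals dissolved in DMSO, absorbance read at 490 nm; three parallel experiments.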

A549 cells [1] = test: MTT antiproliferative assay, A549; type: cell-based, human; conditions: ratio of IC50 BEAS-2B to A549
Summary of the method: as §1

A549 cells [2] = test: Annexin V-FITC/PI apoptosis assay, flow cytometry; type: cell-based, human; conditions: 48 h, control 2.64%
Summary of the method: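 A549 cells seeded at 1 × 10^5 per well in 6-well plates and left overnight. They were then treated with test compound for 48 h, collected by PBS rinsing and stained with Annexin V-FITC and PI for 15 min at room temperature in the dark. Apoptotic fractions were read by flow cytometry; mean ± SD, n = 3.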

p27, p21, CDK2, p-Rb = test: Western blot of G1 phase associated proteins; type: cell-based, human; conditions: A549, 0.5 to 2.0 μM, 48 h
Summary of the method: (§2)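 A549 cells were exposed to the indicated test compound concentrations for 48 h, then lysed and heat-denatured at 104 °C for 12 min. Protein was quantified by BCA, and equal amounts were resolved by SDS-PAGE onto PVDF. Membranes were blocked 1 h (5% BSA or skim milk), given primary antibody overnight at 4 °C, washed in TBST, given secondary antibody 2 h at room temperature, and imaged by ECL.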

ALK, p-ALK = test: Western blot of ALK and p-ALK; type: cell-based, human; conditions: A549, 48 h
Summary of the method: as §2

A549 spheroids = test: 3D spheroid cell inhibition assay; type: cell-based, human; conditions: treated every 3 days
Summary of the method: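 A549 cells seeded at 20 000 cells/well in ultralow-attachment U-bottom wells to form tumor spheroids. Once formed, spheroids were exposed to the indicated concentrations of test compound, renewed every 3 days. Spheroids were photographed under a microscope to document growth and morphology.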

[3] = test system: mitochondrial membrane potential; test: Mitochondrial membrane potential, JC-1, flow cytometry; type: cell-based; conditions: control 19.25%
Summary of the method: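 Cells in six-well plates were stained with JC-1 working solution, prepared per kit, for 20 min at 37 °C. After a PBS wash, mitochondrial membrane potential was measured by flow cytometry and also viewed by fluorescence microscopy.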

A549 cells [4] = test: Cell cycle analysis, PI staining, flow cytometry; type: cell-based, human; conditions: A549, 48 h
Summary of the method: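 A549 cells were exposed to a range of test compound concentrations for 48 h. They were then washed in cold PBS, fixed in precooled 70% ethanol and held overnight at −20 °C. After a PBS wash, cells were stained for 30 min at room temperature in the dark with PI (50 μg/mL) plus RNase A (100 μg/mL). DNA content was read by flow cytometry.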

[5] = test system: cleaved-caspase 9, Bax, Bcl-2; test: Western blot of apoptosis-related proteins; type: cell-based, human; conditions: A549, 48 h
Summary of the method: (§3)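 Cells treated with the indicated concentrations of test compound for 48 h. Lysates were heat-denatured at 104 °C for 12 min, protein measured by BCA, and equal amounts run on SDS-PAGE and transferred to PVDF. Membranes were blocked 1 h with 5% BSA or milk, incubated with primary antibody overnight at 4 °C, then secondary 2 h at room temperature. Detection by ECL; bands quantified by densitometry.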

p-PI3K, p-AKT = test: Western blot of PI3K and AKT; type: cell-based, human; conditions: 48 h
Summary of the method: as §3

ALK = test: Proteome Profiler Human Phospho-RTK Array; type: cell-based; conditions: A549, 2.0 μM, 24 h
Summary of the method: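 A549 cells were treated with test compound (2.0 μM) or left untreated for 24 h, then lysed in buffer with protease and phosphatase inhibitors. Protein was measured by Bradford. Arrays covering 49 phospho-RTKs were blocked for 1 h, then incubated with 450 μg lysate overnight at 4 °C. After three washes, arrays were probed for 2 h with anti-phospho-tyrosine-HRP and developed by chemiluminescence.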

CN(C)CCn1cnc2ccc(-c3ccc4sc(NC(=O)Nc5ccc(F)cc5)nc4c3)cc2c1=O [Compound 38]
selectivity (fold) H1975 vs BEAS-2B (H1975 cells): 0.92 fold | selectivity (fold) A549 vs BEAS-2B (A549 cells [1]): 1.30 fold

CCCn1cnc2ccc(-c3ccc4sc(NC(=O)Nc5ccc(F)cc5)nc4c3)cc2c1=O [Compound 45]
selectivity (fold) H1975 vs BEAS-2B (H1975 cells): 5.80 fold | annexin V positive cells (Q2-4) (A549 cells [2]; A549, 2.0 μM): 7.13% | annexin V positive cells (Q2-4) (A549 cells [2]; A549, 4.0 μM): 20.36% | CDK2 expression level (p27, p21, CDK2, p-Rb): reduced in a concentration-dependent manner | p21 expression level (p27, p21, CDK2, p-Rb): markedly upregulated in a dose-dependent manner | p27 expression level (p27, p21, CDK2, p-Rb): markedly upregulated in a dose-dependent manner | p-Rb expression level (p27, p21, CDK2, p-Rb): reduced in a concentration-dependent manner | phosphorylation level of ALK (Western blot) (ALK, p-ALK): reduces the phosphorylation levels of ALK | total protein level of ALK (Western blot) (ALK, p-ALK): decreases the total protein levels of ALK | growth of A549 tumor spheres (A549 spheroids): can inhibit the growth of tumor spheres | JC-1 M2 fraction (change of Δψm) ([3]; 0.25 μM): 47.72% | JC-1 M2 fraction (change of Δψm) ([3]; 0.5 μM): 51.16% | JC-1 M2 fraction (change of Δψm) ([3]; 1.0 μM): 60.52% | selectivity (fold) A549 vs BEAS-2B (A549 cells [1]): 7.10 fold | cell cycle distribution (A549 cells [4]): induced cell cycle arrest at the G1 phase in a concentration-dependent manner | Bax level [5]: increased in a concentration-dependent manner | Bcl-2 level [5]: decreased | cleaved-caspase 9 level [5]: increased in a concentration-dependent manner | p-AKT protein expression (p-PI3K, p-AKT): inhibited the protein expression | p-PI3K protein expression (p-PI3K, p-AKT): inhibited the protein expression | phosphorylation level of ALK (Phospho-RTK array) (ALK): reduced the phosphorylation levels of ALK

CC(=O)O[C@H]1C(=O)[C@@]2(C)[C@H]([C@H](OC(=O)c3ccccc3)[C@]3(O)C[C@H](OC(=O)[C@H](O)[C@@H](NC(=O)c4ccccc4)c4ccccc4)C(C)=C1C3(C)C)[C@]1(OC(C)=O)CO[C@@H]1C[C@@H]2O [paclitaxel, reference compound]
selectivity (fold) H1975 vs BEAS-2B (H1975 cells): 3.28 fold | selectivity (fold) A549 vs BEAS-2B (A549 cells [1]): 0.42 fold
